# In ChEMBL document CHEMBL1154831, “Synthesis, characterization and biological activity of some new 1,3,4-oxadiazole bearing 2-flouro-4-methoxy phenyl moiety” (2010):
# Columns and labels:
# Assay type in all cases: functional
# [1] = test system: Escherichia coli; test: Antimicrobial activity against Escherichia coli after 16 to 18 hrs by serial dilution method
# Outline: (§1)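 Serial dilutions of each compound, each inoculated with one standard drop of the prepared test culture. Incubation was 16–18 h at 37 °C. MIC was read as the highest dilution giving clear fluid with no turbidity.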
# [2] = test system: Candida albicans; test: Antimicrobial activity against Candida albicans after 16 to 18 hrs by serial dilution method; outline: as §1
# [3] = test system: Staphylococcus aureus; test: Antimicrobial activity against Staphylococcus aureus after 16 to 18 hrs by serial dilution method; outline: as §1
# [4] = test system: Pseudomonas aeruginosa; test: Antimicrobial activity against Pseudomonas aeruginosa after 16 to 18 hrs by serial dilution method; outline: as §1
# [5] = test system: Bacillus subtilis; test: Antimicrobial activity against Bacillus subtilis after 16 to 18 hrs by serial dilution method; outline: as §1
SMILES,MIC [1] [µg/mL],MIC [2] [µg/mL],MIC [3] [µg/mL],MIC [4] [µg/mL],MIC [5] [µg/mL]
COc1ccc(-c2nnc(-c3cc(Cl)ccc3Br)o2)c(F)c1,6,3,6,6,6
COc1ccc(-c2nnc(-c3cnc4ccccc4c3)o2)c(F)c1,6,6,6,6,6
COc1ccc(-c2nnc(-c3cc(C)on3)o2)c(F)c1,6,3,12.5,6,12.5
COc1ccc(-c2nnc(-c3ccc([N+](=O)[O-])c(F)c3)o2)c(F)c1,6,6,6,6,6
COc1ccc(-c2nnc(-c3cccc(Br)c3C)o2)c(F)c1,3,6,6,3,6
COc1ccc(-c2nnc(-c3ccc(F)c(F)c3F)o2)c(F)c1,3,6,6,3,6
COc1ccc(-c2nnc(-c3ccccc3C(F)(F)F)o2)c(F)c1,6,6,6,6,6
COc1ccc(-c2nnc(-c3c([N+](=O)[O-])ccc(F)c3F)o2)c(F)c1,12.5,6,6,6,6
COc1ccc(-c2nnc(-c3ccc(F)cc3)o2)c(F)c1,12.5,6,6,6,6
COc1ccc(-c2nnc(-c3cc(F)cc(F)c3)o2)c(F)c1,6,6,6,6,6
COc1ccc(-c2nnc(-c3cccc(C#N)c3)o2)c(F)c1,6,6,6,6,6
COc1ccc(-c2nnc(-c3cccc(C)c3C)o2)c(F)c1,6,6,6,12.5,6
COc1ccc(-c2nnc(-c3ccc(Cl)nc3)o2)c(F)c1,6,6,12.5,12.5,6
OC(Cn1cncn1)(Cn1cncn1)c1ccc(F)cc1F [FLUCONAZOLE],–,6,–,–,–
NC(=O)N/N=C/c1ccc([N+](=O)[O-])o1 [NITROFURAZONE],6,–,12.5,12.5,12.5
